Measurements pooled from the literature.
Observed: cell growth or viability

The IC50 of `CN1C(=O)CCC(N2Cc3c(C#CC4CCN(C(=O)[C@H]5CC[C@H](NC(=O)[C@@H]6NC7(CCCCC7)[C@@]7(C(=O)Nc8cc(Cl)ccc87)[C@H]6c6cccc(Cl)c6F)CC5)CC4)cccc3C2=O)C1=O` (some centres unmarked) is reported as 0.751 µM (RS4-11).
With `Cc1cc(/C=C/C#N)cc(C)c1Nc1ccnc(Nc2ccc(C#N)cc2)n1` the IC50 was 14.1 µM (HNE1; MTT; 48 h).
The IC50 of `CC(C)c1ccccc1[C@@H]1CCCN1C1CC2(CCN(c3ccc(C(=O)NS(=O)(=O)c4ccc(NC[C@H]5CC[C@](C)(O)CC5)c([N+](=O)[O-])c4)c(Oc4cnc5[nH]ccc5c4)c3)CC2)C1` is reported as 0.00056 µM (RS4-11; ATP luminescence; 48 h).
`C=CC(=O)Nc1cc(Nc2nccc(-c3cn(C)c4ccccc34)n2)c(OC)cc1N(C)CCN(C)C` gave an IC50 of 5.38 µM (NCI-H460; 72 h).
With `COc1cc2c3c(n(CCCNC(C)C)c(=O)c2cc1OC)-c1nc2c(cc1C3=O)OCO2` the IC50 was 0.053 µM (RS4-11; MTS; 72 h).
For `CO[C@]12C[C@@H](COC(=O)c3cncc(Br)c3)CN(C)[C@@H]1Cc1cn(C)c3cccc2c13`, the IC50 was 5.99 µM (HK-1; MTT; 48 h).
`COc1cc2c(cc1OC)-c1cc3ccc(OC)c(OCCN)c3c[n+]1CC2` has an IC50 of > 80 µM (NCI-H460; MTT; 72 h).
`O=C1Nc2ccccc2C2(O)CCN3C12c1ccccc1S3(=O)=O` (centres unmarked) gave an IC50 of > 290 µM (L6).
The IC50 of `N#Cc1cc(/C=N/NC(=N)N/N=C/c2ccc(OC(F)(F)F)cc2)ccc1F` is reported as 7.05 µM (L6; resazurin; 70 h).
With `Cc1c(C(=O)O)ccc2c3n(nc12)[C@@H]1[C@H](C3)N(CC2CC2)[C@@]2(C(=O)Nc3cc(Cl)ccc32)[C@H]1c1cccc(Cl)c1F` the IC50 was 0.259 µM (Colon 26; resazurin; 72 h).
`COc1cc2c3c(n(CCCNCCO)c(=O)c2cc1OC)-c1nc2c(cc1C3=O)OCO2` gave an IC50 of 0.034 µM (RS4-11; MTS; 72 h).
For `O=C1CCN2C(=O)c3ccccc3C2C(=O)Nc2ccc(F)cc21` (centres unmarked), the IC50 was > 310 µM (L6).
With `C=C(F)C(=O)N1CCN(c2nc(OC[C@@H]3CCCN3C)nc3c2CCN(c2cccc4cccc(Cl)c24)C3)C[C@@H]1CC#N` the IC50 was > 1 µM (A-427; ATP luminescence; 3D culture).
For `N=C(N/N=C/c1ccc(Oc2ccccc2)cc1)N/N=C/c1ccc(Oc2ccccc2)cc1`, the IC50 was 4.44 µM (L6; resazurin; 70 h).
`COc1cc2nc(N3CCN(C(=O)c4ccco4)CC3)nc(N)c2cc1OC` has an IC50 of 41.6 µM (HNE1; MTT; 48 h).
`N#Cc1cc(C=NNC(=N)NN=Cc2ccc(F)c(C#N)c2)ccc1F` gave an IC50 of 5.95 µM (L6; resazurin; 70 h).
For `CO/N=C1/CCN2C(=O)c3ccccc3C2C(=O)Nc2ccccc21` (centres unmarked), the IC50 was > 300 µM (L6).
`N=C(NN=Cc1ccc(N2CCOCC2)cc1)NN=Cc1ccc(N2CCOCC2)cc1` has an IC50 of 2.3 µM (L6; resazurin; 70 h).
`O=C1CCN2C(=O)CCC2C(=O)Nc2ccccc21` (centres unmarked) gave an IC50 of > 390 µM (L6).
`N=C(N/N=C/c1ccc(Oc2ccc(Cl)cc2)cc1)N/N=C/c1ccc(Oc2ccc(Cl)cc2)cc1` has an IC50 of 3.18 µM (L6; resazurin; 70 h).
With `O=C1CCN2C(=O)c3cc(F)c(F)cc3C2C(=O)Nc2ccccc21` (centres unmarked) the IC50 was > 290 µM (L6).
`COc1cc2nc(N3CCN(C(=O)C4COc5ccccc5O4)CC3)nc(N)c2cc1OC` (centres unmarked) has an IC50 of 31.7 µM (HK-1; MTT; 48 h).
`N=C(N/N=C/c1cccc([N+](=O)[O-])c1)N/N=C/c1cccc([N+](=O)[O-])c1` gave an IC50 of 17.7 µM (L6; resazurin; 70 h).
